The target of series [1] is T1, Polyunsaturated fatty acid lipoxygenase ALOX12 (Homo sapiens) (UniProt P18054).
T1 sequence (whole entry): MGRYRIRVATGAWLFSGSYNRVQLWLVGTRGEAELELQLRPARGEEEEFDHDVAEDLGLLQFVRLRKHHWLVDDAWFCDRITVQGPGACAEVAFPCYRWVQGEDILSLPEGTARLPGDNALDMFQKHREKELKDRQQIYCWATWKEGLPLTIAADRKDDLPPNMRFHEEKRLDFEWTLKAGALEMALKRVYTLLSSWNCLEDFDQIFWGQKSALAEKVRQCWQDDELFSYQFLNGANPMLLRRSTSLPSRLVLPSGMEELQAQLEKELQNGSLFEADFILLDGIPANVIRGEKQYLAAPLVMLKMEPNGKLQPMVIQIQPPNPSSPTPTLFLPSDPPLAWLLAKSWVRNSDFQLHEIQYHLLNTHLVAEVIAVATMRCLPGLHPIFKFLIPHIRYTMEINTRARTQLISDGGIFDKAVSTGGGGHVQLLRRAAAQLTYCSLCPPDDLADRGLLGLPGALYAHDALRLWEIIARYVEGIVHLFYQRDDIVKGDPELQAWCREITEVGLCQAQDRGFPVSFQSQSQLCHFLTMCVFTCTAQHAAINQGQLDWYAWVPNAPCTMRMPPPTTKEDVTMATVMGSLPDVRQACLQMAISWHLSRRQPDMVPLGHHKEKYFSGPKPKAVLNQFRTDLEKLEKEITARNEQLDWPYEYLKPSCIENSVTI
The series is described as follows: Inhibition of 12-LO-mediated 12-HPETE formation in human platelets using arachidonic acid as substrate assessed as residual activity at 50 uM preincubated for 15 mins before substrate addition measured after 10 mins. A digest of the protocol:
(§1)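 Freshly isolated human platelets (10^8 in 1 ml PBS pH 7.4 with 1 mg/ml glucose and 1 mM CaCl2) preincubated with compound or DMSO 15 min at 37 °C, then 10 µM AA added; 10 min at 37 °C, stopped with ice-cold methanol. HPLC: 12-H(P)ETE for 12-LO, 12-HHT for COX-1; percent of DMSO control, n ≥ 3, mean ± S.E.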

The target of series [2] is T2, Polyunsaturated fatty acid lipoxygenase ALOX15 (Homo sapiens) (UniProt P16050).
T2 sequence (whole entry): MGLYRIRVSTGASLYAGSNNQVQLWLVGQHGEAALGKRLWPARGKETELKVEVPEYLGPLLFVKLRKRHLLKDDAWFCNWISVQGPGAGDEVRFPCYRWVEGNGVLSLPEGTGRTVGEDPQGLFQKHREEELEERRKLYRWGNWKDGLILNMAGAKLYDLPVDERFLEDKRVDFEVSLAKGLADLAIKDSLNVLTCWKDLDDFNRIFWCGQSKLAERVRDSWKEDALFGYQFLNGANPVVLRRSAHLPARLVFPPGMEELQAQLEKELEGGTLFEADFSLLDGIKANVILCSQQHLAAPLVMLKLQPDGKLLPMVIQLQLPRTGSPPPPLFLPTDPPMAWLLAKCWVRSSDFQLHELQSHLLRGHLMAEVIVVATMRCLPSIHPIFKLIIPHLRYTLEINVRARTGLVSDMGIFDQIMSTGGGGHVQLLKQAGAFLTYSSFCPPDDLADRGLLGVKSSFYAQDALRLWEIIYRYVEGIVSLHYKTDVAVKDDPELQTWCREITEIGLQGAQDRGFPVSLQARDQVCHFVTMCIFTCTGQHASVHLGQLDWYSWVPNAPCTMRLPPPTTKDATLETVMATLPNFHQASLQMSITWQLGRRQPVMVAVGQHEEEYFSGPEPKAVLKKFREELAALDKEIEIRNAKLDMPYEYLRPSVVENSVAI
The series is described as follows: Inhibition of 15-LO1-mediated 15-HPETE formation in human eosinophil using arachidonic acid as substrate assessed as residual activity at 50 uM preincubated for 15 mins before substrate addition measured after 10 mins. An outline of the steps:
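Freshly isolated human PMNL (5 × 10^6/ml PBS-glucose, 1 mM CaCl2), with 15-LO1 from contaminating eosinophils, preincubated with compound 15 min at 37 °C; stimulated with 2.5 µM A23187 plus 20 µM AA for 10 min at 37 °C, methanol stop. 15-H(P)ETE peak quantified by HPLC as percent of DMSO control; n ≥ 3, mean ± S.E.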

Series [3] addresses Prostaglandin G/H synthase 1 (Homo sapiens) (UniProt P23219). The series is described as follows: Inhibition of COX1 in human platelets using arachidonic acid as substrate assessed as residual activity at 50 uM preincubated for 15 mins before substrate addition measured after 10 mins. An outline of the steps:
as §1

The target of series [4] is T3, Prostaglandin G/H synthase 2 (Homo sapiens) (UniProt P35354).
T3 sequence (whole entry): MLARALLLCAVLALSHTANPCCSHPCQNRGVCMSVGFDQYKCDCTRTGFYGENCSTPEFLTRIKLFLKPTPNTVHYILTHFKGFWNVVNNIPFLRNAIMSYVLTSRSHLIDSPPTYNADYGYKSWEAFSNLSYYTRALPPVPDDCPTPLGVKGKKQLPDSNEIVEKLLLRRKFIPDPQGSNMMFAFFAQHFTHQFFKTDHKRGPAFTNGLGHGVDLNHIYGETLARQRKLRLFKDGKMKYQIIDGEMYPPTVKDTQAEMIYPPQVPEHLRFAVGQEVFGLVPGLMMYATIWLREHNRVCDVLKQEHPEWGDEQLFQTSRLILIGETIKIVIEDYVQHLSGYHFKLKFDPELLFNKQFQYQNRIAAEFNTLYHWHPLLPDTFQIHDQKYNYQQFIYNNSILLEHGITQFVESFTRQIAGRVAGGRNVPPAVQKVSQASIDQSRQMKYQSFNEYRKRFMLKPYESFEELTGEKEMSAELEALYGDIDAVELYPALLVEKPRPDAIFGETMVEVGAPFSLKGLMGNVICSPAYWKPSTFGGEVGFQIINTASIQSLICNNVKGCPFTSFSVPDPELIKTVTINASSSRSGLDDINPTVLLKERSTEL
The series is described as follows: Inhibition of COX2-mediated PGE2 formation in IL1beta/TNFalpha-stimulated human HeLa cells using arachidonic acid as substrate assessed as residual activity at 50 uM measured after 30 mins by ELISA. The series is classed as cell-based. An outline of the steps: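 HeLa cells (3 × 10^4/well) grown 24 h, then induced with 1 ng/ml IL1β and 5 ng/ml TNFα for 24 h; washed three times with PBS containing fatty-acid-free BSA 1 mg/ml. Medium with cytokines plus compound or DMSO for 30 min, stopped on ice; supernatant PGE2 by ELISA, percent of DMSO control. Three experiments, mean ± S.E.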

A short description of series [5]: Cytotoxicity against human U937 cells at 30 uM after 48 hrs by LDH assay. The series is classed as cell-based. The following applies: u-937, 48 h. An outline of the steps: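 U937 cells (DSMZ; RPMI, 10% FCS, 37 °C, 5% CO2) seeded at 1.5 × 10^4 cells/well, exposed to test agent or DMSO vehicle for 48 h. Supernatant collected after centrifugation; LDH release quantified by kit, expressed relative to detergent-lysed maximum (100%). Three experiments, mean ± S.E.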

Bounds are passed on as bounds.

Sequence of Prostaglandin G/H synthase 1 (Homo sapiens) (P23219 whole entry): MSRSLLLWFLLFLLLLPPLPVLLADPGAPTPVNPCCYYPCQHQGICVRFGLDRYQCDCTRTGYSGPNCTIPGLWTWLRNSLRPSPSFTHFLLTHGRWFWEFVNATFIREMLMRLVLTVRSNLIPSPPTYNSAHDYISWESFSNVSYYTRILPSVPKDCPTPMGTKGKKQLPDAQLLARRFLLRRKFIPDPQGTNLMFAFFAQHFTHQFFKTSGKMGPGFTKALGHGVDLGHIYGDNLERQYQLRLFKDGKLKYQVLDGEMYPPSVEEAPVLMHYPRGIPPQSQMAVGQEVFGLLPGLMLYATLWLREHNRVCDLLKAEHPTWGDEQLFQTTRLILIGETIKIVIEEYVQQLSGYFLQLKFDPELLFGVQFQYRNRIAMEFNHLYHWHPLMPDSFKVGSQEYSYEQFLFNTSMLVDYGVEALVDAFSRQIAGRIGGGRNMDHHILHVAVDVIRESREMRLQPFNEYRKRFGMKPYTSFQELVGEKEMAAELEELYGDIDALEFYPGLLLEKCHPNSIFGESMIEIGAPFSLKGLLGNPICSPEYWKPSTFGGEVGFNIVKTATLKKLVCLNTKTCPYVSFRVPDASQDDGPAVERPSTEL

Regarding `FC(F)(F)Oc1ccc(Nc2nc(-c3ccc(Cl)cc3)cs2)cc1`, the Activity in series [1] is over 70%; in series [2], over 70%; in series [3], 1.1%; in series [4], 17.8%.
On to `CC(=O)c1ccc(Nc2nc(-c3ccc(F)cc3)cs2)cc1`, for which the Activity in series [1] is over 70%; in series [2], over 70%; in series [3] it was 56.1%; in series [4], 9.1%.
As for `CCOc1ccc(-c2csc(Nc3ccc(O)cc3)n2)cc1`, the Activity is over 70% in series [1], over 70% in series [2], 16.6% in series [3] and 2.1% in series [4].
`COc1ccc(Nc2nc(-c3ccc(Cl)cc3)cs2)cc1`: the Activity in series [5] was 1.6%; in series [1], over 70%; in series [2] it was over 70%; in series [3], 25.6%; in series [4], 3.7%.
Turning to `COc1ccc(Nc2nc(-c3ccc(Cl)cc3)cs2)cc1OC`, the values for the Activity in series [1], in series [2] and in series [4] were over 70%, over 70% and 8.6%, respectively.
Take `Oc1ccc(Nc2nc(-c3ccccc3)cs2)cc1`: the Activity in series [5] turned out to be 5.5%; in series [1], 34.9%; in series [2] it was 13%; in series [3], 16.2%; in series [4], 3.1%.
The corresponding values for `OC(c1ccc(Nc2nc(-c3ccc(Cl)cc3)cs2)cc1)(C(F)(F)F)C(F)(F)F` are 21.7%, over 70%, over 70%, 2.6% and 42.9%.
On to `COc1ccc(-c2csc(Nc3ccccc3)n2)cc1`, for which the Activity in series [1] is over 70%; in series [2], 50.3%; in series [3] it was 2%; in series [4] it was 2.3%.
In the case of `Nc1ccc(-c2csc(Nc3ccc(O)cc3)n2)cc1`, the Activity in series [1] is over 70%; in series [2], over 70%; in series [3], 26.7%; in series [4] it was 3.3%.
`COc1ccc(Nc2nc(-c3ccccc3)cs2)cc1`: the Activity in series [1] was over 70%; in series [2], over 70%; in series [3] it was 2.3%; in series [4], 3.2%.
As to `Clc1ccc(-c2csc(Nc3cc(Cl)cc(Cl)c3)n2)cc1`, the Activity in series [1] was over 70%; in series [2], over 70%; in series [3] it was 2.3%; in series [4] it was 30.9%.
As to `Oc1cccc(Nc2nc(-c3ccccc3)cs2)c1`, the Activity is over 70% in series [1], over 70% in series [2], 4.1% in series [3] and 2.4% in series [4].
As to `Clc1ccc(-c2csc(Nc3ccc4c(c3)OCO4)n2)cc1`, the Activity in series [1] was over 70%; in series [2] it was over 70%; in series [3], 3.2%; in series [4], 3.8%.
Consider `Clc1ccc(-c2csc(Nc3ccc4c(c3)OCCO4)n2)cc1`, for which the Activity is over 70% in series [1], over 70% in series [2], 6% in series [3] and 5.5% in series [4].
As for `Oc1ccc(-c2csc(Nc3ccc(Cl)cc3)n2)cc1`, the Activity in series [5] was 1.4%; in series [1] it was over 70%; in series [2], 43.1%; in series [3], 3.5%; in series [4] it was 2.1%.
As to `Clc1ccc(-c2csc(Nc3ccc(N4CCOCC4)cc3)n2)cc1`, the Activity in series [1], in series [2], in series [3] and in series [4] was over 70% throughout.
As to `FC(F)(F)c1cc(Nc2nc(-c3ccc(Cl)cc3)cs2)cc(C(F)(F)F)c1`, the Activity in series [5] was 18.2%; in series [1], over 70%; in series [2], over 70%; in series [3] it was 13.7%; in series [4], 45.1%.
As for `COc1ccc(Nc2nc(-c3ccc(Cl)cc3)cs2)c(OC)c1`, the Activity in series [1] is over 70%; in series [2], over 70%; in series [3], over 70%; in series [4], 18.4%.
Regarding `Clc1ccc(-c2csc(Nc3ccccc3)n2)cc1`, the Activity in series [1] was over 70%; in series [2] it was over 70%; in series [3], 7.7%; in series [4], 5%.
With `Oc1cccc(Nc2nc(-c3ccc(Cl)cc3)cs2)c1`, the Activity in series [1] was over 70%; in series [2], 57%; in series [3] it was 19.5%; in series [4], 2.7%.
Regarding `Oc1ccc(-c2csc(Nc3ccc(F)cc3)n2)cc1`, the Activity is 4.2% in series [1], 53.7% in series [2], 2.1% in series [3] and 2.1% in series [4].
As to `CC(=O)c1cccc(Nc2nc(-c3ccc(Cl)cc3)cs2)c1`, the Activity was over 70% in series [1], over 70% in series [2], 38.7% in series [3] and 59.9% in series [4].
Take `O=S(=O)(c1ccc(-c2csc(Nc3ccc(Cl)cc3)n2)cc1)N1CCOCC1`: the Activity in series [1] was over 70%; in series [2] it was 41.3%; in series [3] it was over 70%; in series [4] it was 39.1%.
Consider `COc1ccccc1Nc1nc(-c2ccc(Cl)cc2)cs1`, for which the Activity in series [1] was over 70%; in series [2], over 70%; in series [3], 55.8%; in series [4], 5.3%.
With `FC(F)(F)c1ccc(Nc2nc(-c3ccc(Cl)cc3)cs2)cc1`, the Activity was over 70% in series [1], over 70% in series [2], 2.7% in series [3] and over 70% in series [4].

These data come from ChEMBL document CHEMBL3352533, “Multi-dimensional target profiling of N,4-diaryl-1,3-thiazole-2-amines as potent inhibitors of eicosanoid metabolism” (Eur J Med Chem, 2014).
